Screening results from PubChem BioAssay.
Apaf1 activ: activators of human Apaf-1 apoptosome, primary screen, biochemical, DEVD-Rh110 fluorescence, uHTS; AID 489031, 2010; actives 0.31% (n = 330,000); activity change, negative = activation, % at 20 µM; Apoptotic protease-activating factor 1 (Homo sapiens), O14727; Apaf-1 apoptosome caspase-3 activation; hits give low values;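 active means activity change at or below -40% at 20 µM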
Target sequence (O14727 whole entry, looked up): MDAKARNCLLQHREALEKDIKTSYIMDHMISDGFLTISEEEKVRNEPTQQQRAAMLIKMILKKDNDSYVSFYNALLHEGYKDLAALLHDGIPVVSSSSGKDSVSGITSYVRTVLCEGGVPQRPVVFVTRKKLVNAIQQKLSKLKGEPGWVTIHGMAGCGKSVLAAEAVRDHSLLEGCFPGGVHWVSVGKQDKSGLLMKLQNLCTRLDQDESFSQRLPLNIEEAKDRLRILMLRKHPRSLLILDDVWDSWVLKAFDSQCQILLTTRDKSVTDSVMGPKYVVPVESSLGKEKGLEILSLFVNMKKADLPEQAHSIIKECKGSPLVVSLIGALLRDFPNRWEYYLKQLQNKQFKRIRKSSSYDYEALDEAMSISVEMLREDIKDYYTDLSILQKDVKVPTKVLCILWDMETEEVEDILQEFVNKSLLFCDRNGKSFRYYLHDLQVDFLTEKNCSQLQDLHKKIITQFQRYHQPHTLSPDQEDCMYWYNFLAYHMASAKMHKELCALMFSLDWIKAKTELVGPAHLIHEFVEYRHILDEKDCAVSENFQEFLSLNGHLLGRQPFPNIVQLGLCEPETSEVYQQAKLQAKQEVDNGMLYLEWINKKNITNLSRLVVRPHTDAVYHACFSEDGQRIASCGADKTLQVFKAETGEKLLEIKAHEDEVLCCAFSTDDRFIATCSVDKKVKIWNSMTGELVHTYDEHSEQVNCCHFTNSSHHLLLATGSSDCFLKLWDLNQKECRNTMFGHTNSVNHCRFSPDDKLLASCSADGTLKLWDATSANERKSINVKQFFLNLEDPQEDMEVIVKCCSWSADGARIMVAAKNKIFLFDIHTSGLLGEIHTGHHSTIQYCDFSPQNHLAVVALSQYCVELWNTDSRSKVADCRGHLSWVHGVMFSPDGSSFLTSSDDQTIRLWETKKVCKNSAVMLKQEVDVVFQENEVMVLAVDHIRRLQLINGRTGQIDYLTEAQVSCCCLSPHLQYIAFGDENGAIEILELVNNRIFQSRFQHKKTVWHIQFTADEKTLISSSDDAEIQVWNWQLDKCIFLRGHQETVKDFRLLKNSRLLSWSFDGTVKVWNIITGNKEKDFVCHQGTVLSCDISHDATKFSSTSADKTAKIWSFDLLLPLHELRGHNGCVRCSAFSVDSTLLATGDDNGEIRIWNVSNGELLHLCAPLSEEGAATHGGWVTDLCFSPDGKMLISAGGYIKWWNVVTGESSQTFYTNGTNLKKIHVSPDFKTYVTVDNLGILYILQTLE
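Material: biochemical Apaf-1 apoptosome reconstitution; Medium: 20 mM HEPES buffer, pH 7.5, containing CHAPS and BSA; Reagent: dATP, cytochrome c, and (Z-DEVD)2-Rh110 caspase-3 substrate; Times: 30 min preincubation, 50 min reaction, room temperature; Signal: Rh110 fluorescence, excitation 480 nm, emission 540 nm; Measure: Caspase-3 activity via Apaf-1.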
Rh110 act interf: Rh110 fluorescence interference by putative Apaf-1 activators, confirmation, artefact control for Apaf-1 activator project, biochemical, 20 µM. AID 504616, 2011. shares compounds with Apaf1 activ. fluorescence interference (activity change), % at 20 µM, hits read low. quenched caspase reaction, Ex480/Em540. 980 tested, under 10 active;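 active means mean activity change at or below -40% when tested at 20 µM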
Apaf-1 act conf2: Apaf-1 activators, single-dose retest, confirmation, biochemical, fluorescence, DEVD-Rh110, 20 µM | shares compounds with Apaf1 activ | reconstituted apoptosome caspase-3 activity; hits give low values | activity change, negative = activation, % at 20 µM | actives 5% (n = 980);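 active means mean activity change at or below -40%, meaning activation of 40% or more, at 20 µM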
Starred values were filed as active, the others as inactive; nt = no result shown. A selection follows.

SMILES	Apaf1 activ	Rh110 act interf	Apaf-1 act conf2
COc1ccc(-n2nc(C(=O)NCC(=O)NC3CCCCCC3)c3ccccc3c2=O)c(OC)c1	48	nt	nt
Cc1ccc2c(c1)c(=O)c1c3n2CCN(C(=O)CCl)C3CC1 (stereo not drawn)	64	nt	nt
Cc1ccc(-c2cc(C(=O)NCCCN3CCOCC3)c3ccc(Cl)c(C)c3n2)cc1	55	nt	nt
COc1cccc(-c2sc3cc(OC)c(OC)cc3c2-c2ccc(OCCN3CCCCC3)cc2)c1	66	nt	nt
COCCNC(=O)c1onc(CSc2ccccc2)c1C(=O)O	-44*	-7	10
CCN(CC)C(=O)[C@H]1CC(CC(=O)NCCCN(C)C)C(=O)N2CCc3c([nH]c4ccccc34)[C@]12C (stereo partly drawn)	44	nt	nt
O=C(Nc1cccc(-n2cnnn2)c1)c1ccc(C(F)(F)F)cc1	-67*	4	0
COc1ccc(-c2sc3ccccc3c2-c2ccc(OCCN3CCCCC3)cc2)cc1	55	nt	nt
CC(C)[C@H](CN1CCC[C@H]1CN1C(N)=NC[C@H]1C(C)C)N1C[C@@H](Cc2ccccc2)N(CCCC2CCCC2)C1=N	63	nt	nt
COc1ccc(-c2cc(=O)[nH][nH]2)cc1OC	77	nt	nt
Cc1cc(OCc2nn[nH]n2)c2c(C)c(Cc3ccccc3)c(=O)oc2c1	-45*	3	17
COc1cccc2c1C(=O)C=C(C)C2=O	56	nt	nt
O=S(=O)(Nc1ccc(S(=O)(=O)Nc2ncccn2)cc1)c1ccccc1	-510*	15	17
CC(C)Cn1c(N)c(C(=O)COC(=O)C2CCCCC2)c(=O)n(C)c1=O	43	nt	nt
CC1CC2(CCCCC2)N2C(=O)C(=O)c3cccc1c32 (stereo not drawn)	41	nt	nt
COc1ccccc1CNC(=O)CN1C(=O)NC(c2ccccc2)(c2ccc(C)c(C)c2)C1=O (stereo not drawn)	66	nt	nt
Nc1c(O)cccc1C(=O)O	53	nt	nt
COc1ccccc1C1/C(=C(\O)c2ccc3c(c2)OCCO3)C(=O)C(=O)N1CCCn1ccnc1 (stereo not drawn)	45	nt	nt
Clc1ccccc1OCc1nn2c(-c3ccncc3)nnc2s1	41	nt	nt
Cc1nn2c(-c3ccncc3)nnc2c2ccccc12	74	nt	nt
COc1ccc(/C=C2/C(=O)N(c3ccccc3)N=C2C)cc1Br	87	nt	nt
CCOC(=O)c1c(NC(=O)CN2CCN(C(=O)c3ccco3)CC2)sc2c1CCCC2	48	nt	nt
Cn1c(SCc2ccc(F)cc2)nnc1-c1cnccn1	-156*	4	9
Cc1ccc(O)c(CNc2cccc3cccnc23)c1	93	nt	nt
CCCCCCCCCCOC(=O)Cn1c(COc2ccccc2)[n+](C)c2ccccc21	73	nt	nt
SMILES	Apaf1 activ	Rh110 act interf	Apaf-1 act conf2
CCOc1ccccc1CNC(=O)C1CCN(c2nnc(C)c3c(C)n(-c4ccc(C)cc4)nc23)CC1	41	nt	nt
CCCC(C)NC(=O)c1cc(C(=O)OC)cc([N+](=O)[O-])c1 (stereo not drawn)	-108*	-2	11
COc1ccc(-c2ccc(C(c3c(C)[nH][nH]c3=O)c3c(C)[nH][nH]c3=O)o2)c([N+](=O)[O-])c1	75	nt	nt
Cc1ccc(-c2nc3n(n2)Cc2ccccc2-3)cc1	-197*	0	13
CCN1/C(=C/C=C/c2sc3ccccc3[n+]2CC)Sc2ccccc21	90	nt	nt
COc1cc2c(cc1OC)C(c1ccc(-c3ccc(Cl)c(Cl)c3)o1)=NCC2	41	nt	nt
COc1ccc(CCN(C)C(=O)c2cccc(S(=O)(=O)NCc3ccccc3)c2)cc1OC	57	nt	nt
Cc1ccc(NC(=S)Nc2cccc3cnccc23)cc1C	53	nt	nt
Cc1c(CCO)c(=O)[nH]n1S(=O)(=O)c1cccc(C(F)(F)F)c1	-92*	11	15
CCOc1ccc(NC(=O)c2c[nH]n3c(=O)cc(C4CCN(C(=O)OC(C)(C)C)CC4)nc23)cc1	40	nt	nt
c1ccc(CNc2nc(NCc3ccccc3)c3ccccc3n2)cc1	66	nt	nt
COCc1cc(=O)oc2cc(NC(=O)c3ccc(C(C)(C)C)cc3)ccc12	-64*	0	7
COCCn1c(N)c(C(=O)NCC2CCCO2)c2nc3ccccc3nc21 (stereo not drawn)	75	nt	nt
COc1ccc(NC(=O)CN2CCC(C)CC2)cc1	-52*	-1	3
CN(C)CCCNc1cc(O)c2ncccc2c1	77	nt	nt
CCN(Cc1ccccc1)S(=O)(=O)c1ccc(C(=O)N(CCCN(C)C)c2nc3cc4c(cc3s2)OCCO4)cc1	41	nt	nt
NNC(=O)c1ccc(Cn2cc(Br)c(N)n2)cc1	-40*	4	5
Cc1ccc(-n2nc(C)c3c2OC(N)=C(C#N)C3c2ccoc2)cc1 (stereo not drawn)	81	nt	nt
COc1cc(C#Cc2c(-c3cncn3C)n(C)c3ccc(-c4cnc(OC)nc4)cc23)cc(OC)c1	42	nt	nt
CCOC(=O)CNc1ccc2c(c1)OCO2	40	nt	nt
CCN(Cc1ccccc1)S(=O)(=O)c1ccc(C(=O)N(CCCN(C)C)c2nc3cc(C)cc(C)c3s2)cc1	42	nt	nt
O=S(=O)(NCC(c1ccccc1)N1CCNCC1)c1ccc(Cl)cc1 (stereo not drawn)	43	nt	nt
Cc1[nH]n(-c2ccccc2)c(=S)c1C=NCCCN=Cc1c(C)[nH]n(-c2ccccc2)c1=S	63	nt	nt
CCCCN(C)C1=CC2=CC(=C(C#N)C#N)CCC2CC1 (stereo not drawn)	-76*	-659*	-40
O=C(N/C(=C\c1ccccc1Cl)C(=O)N1CCOCC1)c1ccc([N+](=O)[O-])cc1	-309*	9	9
SMILES	Apaf1 activ	Rh110 act interf	Apaf-1 act conf2
Oc1ccc(/C=N/N2CCCCC2)c(O)c1O	70	nt	nt
COc1ccc(-c2nc(-c3ccc(Br)o3)no2)cc1OC	-45*	7	17
Cc1ccc(NC(=O)CSc2nc3ccccc3c(=O)n2CCCN2CCCCC2)cc1C	55	nt	nt
O=C(Cc1cccc(C(F)(F)F)c1)OCC(=O)N1CCN(S(=O)(=O)c2ccc(Cl)cc2)CC1	51	nt	nt
COc1ccc(OC)c2c1sc(=NC(=O)C(C)(C)C)n2C	-370*	1	9
O=C1C(Cl)=C(NCCN2CCCCC2)C(=O)c2ccccc21	68	nt	nt
CCOC(=O)Nc1sc2c(c1C#N)CCCC2	-62*	-4	10
CC(=O)c1ccc(NC2=C(N3CCOCC3)C(=O)c3ccccc3C2=O)cc1	80	nt	nt
COC(=O)c1sccc1NC(=O)c1c(C)noc1C	-654*	10	5
CN(Cc1ccccc1)c1oc(-c2ccco2)nc1C#N	41	nt	nt
c1ccc(-c2cn3nc4c(nc3n2)CCCC4)cc1	57	nt	nt
